# Measured values: ChEMBL document CHEMBL1926565, “Synthesis, antiproliferative activities and telomerase inhibition evaluation of novel asymmetrical 1,2-disubstituted amidoanthraquinone derivatives” (Eur J Med Chem, 2012)
# Calls of active or inactive are those of the source. No cut-off for these calls is given here.
# Legend:
# [1] = target: Telomerase reverse transcriptase (Homo sapiens) (UniProt O14746); test: Residual activity of human TERT in H1299 cells at 1 uM after 24 hrs by SEAP reporter gene assay
# [2] = target: Telomerase reverse transcriptase (Homo sapiens) (UniProt O14746); test: Residual activity of human TERT in H1299 cells at 10 uM after 24 hrs by SEAP reporter gene assay
# [3] = target: Telomerase reverse transcriptase (Homo sapiens) (UniProt O14746); test: Inhibition of telomerase activity in human H1299 cell free extract at 10 uM by modified TRAP assay
# Summary of the method: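 TRAP assay using total cell lysate from H1299 lung cancer cells as the telomerase source, with protein measured against BSA standards. Compounds tested at 10 µM. Controls were lysate without inhibitor (positive) and RNase A-treated extract without inhibitor (negative).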
# [4] = test system: PC-3; test: Cytotoxicity against human PC3 cells after 48 hrs by SRB assay; format: functional, cell-based; conditions: PC-3, 48 h
# Summary of the method: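 PC-3 cells grown in RPMI1640 with 10% FBS at 37 °C, 5% CO₂. Seeded in medium with 5% FBS; after 24 h, one plate fixed with 10% TCA as T₀. Compound or 0.1% DMSO vehicle added for 48 h, then TCA fixation and 0.4% SRB in 1% acetic acid. Dye solubilized in 10 mM Trizma base, absorbance read at 515 nm. IC50 is the concentration giving 50% reduction of the protein gain in controls.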
# [5] = target: Telomerase reverse transcriptase (Homo sapiens) (UniProt O14746); test: Residual activity of human TERT in H1299 cells at 100 uM after 24 hrs by SEAP reporter gene assay
# [6] = Growth of human H1299 cells at 100 uM 48 hrs by MTT assay; conditions: NCI-H1299, 48 h
# [7] = Growth of human H1299 cells at 1 uM after 48 hrs by MTT assay; conditions: NCI-H1299, 48 h
# [8] = Growth of human H1299 cells at 10 uM after 48 hrs by MTT assay; conditions: NCI-H1299, 48 h
# Telomerase reverse transcriptase (Homo sapiens), sequence (O14746 whole entry): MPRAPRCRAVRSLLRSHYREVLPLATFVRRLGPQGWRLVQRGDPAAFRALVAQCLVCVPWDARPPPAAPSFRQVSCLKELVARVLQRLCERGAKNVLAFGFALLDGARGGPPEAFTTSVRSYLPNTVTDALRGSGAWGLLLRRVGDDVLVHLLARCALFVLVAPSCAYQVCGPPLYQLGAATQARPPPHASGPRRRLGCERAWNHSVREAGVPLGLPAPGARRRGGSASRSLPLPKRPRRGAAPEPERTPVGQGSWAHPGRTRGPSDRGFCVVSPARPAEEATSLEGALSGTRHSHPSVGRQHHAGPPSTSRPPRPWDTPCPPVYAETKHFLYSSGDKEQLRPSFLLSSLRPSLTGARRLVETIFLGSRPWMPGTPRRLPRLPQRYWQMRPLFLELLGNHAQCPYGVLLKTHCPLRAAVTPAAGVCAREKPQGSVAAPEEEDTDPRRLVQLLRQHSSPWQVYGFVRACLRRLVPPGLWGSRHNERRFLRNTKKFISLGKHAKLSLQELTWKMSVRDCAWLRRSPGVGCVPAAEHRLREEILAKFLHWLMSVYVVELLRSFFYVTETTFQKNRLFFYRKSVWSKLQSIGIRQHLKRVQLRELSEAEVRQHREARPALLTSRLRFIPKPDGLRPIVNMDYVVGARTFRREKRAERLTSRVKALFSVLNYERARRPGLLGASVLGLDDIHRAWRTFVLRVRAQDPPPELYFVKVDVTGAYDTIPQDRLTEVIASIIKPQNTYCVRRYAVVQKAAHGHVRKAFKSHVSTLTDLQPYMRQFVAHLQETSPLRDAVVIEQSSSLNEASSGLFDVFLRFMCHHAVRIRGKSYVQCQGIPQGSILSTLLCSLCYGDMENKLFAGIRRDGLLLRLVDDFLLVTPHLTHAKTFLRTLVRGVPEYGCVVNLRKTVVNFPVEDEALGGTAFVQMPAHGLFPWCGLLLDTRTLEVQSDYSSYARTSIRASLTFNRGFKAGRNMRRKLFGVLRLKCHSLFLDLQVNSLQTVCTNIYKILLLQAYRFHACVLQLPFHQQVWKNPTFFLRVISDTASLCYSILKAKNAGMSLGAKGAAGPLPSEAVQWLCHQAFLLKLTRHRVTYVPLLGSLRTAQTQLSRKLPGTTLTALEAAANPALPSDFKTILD
SMILES,residual activity [1],residual activity [2],inhibition [3],IC50 [4],residual activity [5],"growth, % of control at 100 µM [6]","growth, % of control at 1 µM [7]","growth, % of control at 10 µM [8]"
Cc1ccc(C(=O)Nc2c(NC(=O)CN(C)CC3OCCO3)ccc3c2C(=O)c2ccccc2C3=O)cc1,100%,76%,inactive,1.46 µM,10%,3%,104%,88%
O=C(CCl)Nc1ccc2c(c1NC(=O)c1ccc(C(F)(F)F)cc1)C(=O)c1ccccc1C2=O,85%,8%,inactive,6.67 µM,6%,0%,86%,6%
O=C(CCl)Nc1ccc2c(c1NC(=O)c1cccc(F)c1)C(=O)c1ccccc1C2=O,26%,1%,inactive,3.48 µM,0%,1%,18%,8%
Cc1ccccc1C(=O)Nc1c(NC(=O)CCl)ccc2c1C(=O)c1ccccc1C2=O,98%,0%,inactive,3.67 µM,0%,0%,73%,0%
O=C(CCl)Nc1ccc2c(c1NC(=O)c1ccc(F)cc1)C(=O)c1ccccc1C2=O,11%,2%,inactive,3.14 µM,0%,0%,10%,4%
Cc1ccc(C(=O)Nc2c(NC(=O)CN(C)CCc3ccccn3)ccc3c2C(=O)c2ccccc2C3=O)cc1,94%,11%,inactive,6.68 µM,22%,1%,90%,46%
O=C(CCl)Nc1ccc2c(c1NC(=O)c1ccco1)C(=O)c1ccccc1C2=O,84%,2%,inactive,2.44 µM,2%,2%,80%,0%
Nc1c(NC(=O)CCl)ccc2c1C(=O)c1ccccc1C2=O,15%,13%,inactive,1.65 µM,13%,0%,8%,0%
COc1cccc2c1C(=O)c1c(O)c3c(c(O)c1C2=O)C[C@@](O)(C(=O)CO)C[C@@H]3O[C@H]1C[C@H](N)[C@H](O)[C@H](C)O1 [DOXORUBICIN],,,,0.25 µM,,,,
O=C(CCCCl)Nc1ccc2c(c1NC(=O)CCCCl)C(=O)c1ccccc1C2=O,113%,92%,inactive,3.94 µM,15%,19%,103%,79%
Cc1ccc(C(=O)Nc2c(NC(=O)CN3CCCCC3)ccc3c2C(=O)c2ccccc2C3=O)cc1,85%,70%,inactive,> 20 µM,8%,10%,86%,70%
O=C(CCl)Nc1ccc2c(c1NC(=O)c1ccccc1)C(=O)c1ccccc1C2=O,96%,94%,inactive,0.95 µM,15%,5%,101%,83%
O=C(CCCl)Nc1ccc2c(c1NC(=O)CCCl)C(=O)c1ccccc1C2=O,96%,94%,inactive,> 20 µM,15%,5%,101%,83%
O=C(CCl)Nc1ccc2c(c1NC(=O)c1cccs1)C(=O)c1ccccc1C2=O,5%,3%,inactive,2.64 µM,2%,0%,0%,2%
Cc1ccc(C(=O)Nc2c(NC(=O)CN3CCN(c4ncccn4)CC3)ccc3c2C(=O)c2ccccc2C3=O)cc1,87%,79%,inactive,> 20 µM,19%,59%,102%,91%
Cc1ccc(C(=O)Nc2c(NC(=O)CN3CCN(CCO)CC3)ccc3c2C(=O)c2ccccc2C3=O)cc1,76%,8%,inactive,2.07 µM,0%,0%,71%,44%
O=C(CCl)Nc1ccc2c(c1NC(=O)CCCl)C(=O)c1ccccc1C2=O,113%,92%,inactive,1.23 µM,15%,19%,103%,79%
O=C(CCl)Nc1ccc2c(c1NC(=O)COc1ccccc1)C(=O)c1ccccc1C2=O,82%,72%,inactive,> 20 µM,4%,4%,101%,66%
O=C(CCl)Nc1ccc2c(c1NC(=O)c1ccno1)C(=O)c1ccccc1C2=O,92%,4%,inactive,3.78 µM,1%,0%,105%,3%
O=C(CCl)Nc1ccc2c(c1NC(=O)CSc1ccccc1)C(=O)c1ccccc1C2=O,80%,3%,inactive,5.39 µM,0%,0%,88%,5%
O=C1c2c(O)ccc(O)c2C(=O)c2c(NCCNCCO)ccc(NCCNCCO)c21 [MITOXANTRONE],,,,0.29 µM,,,,
